In ChEMBL document CHEMBL1287754, “28-nor-oleanane-type triterpene saponins from Camellia japonica and their inhibitory activity on LPS-induced NO production in macrophage RAW264.7 cells” (Bioorg Med Chem Lett, 2010):

How the values were obtained:
RAW264.7 [1] = assay: Antiinflammatory activity in mouse RAW264.7 cells assessed as inhibition of LPS-induced nitric oxide production after 24 hrs by Griess reaction; format: functional, cell-based; details: RAW264.7, 24 h
How it was run: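 LPS-stimulated RAW264.7 macrophages; nitrite, the stable NO metabolite, quantified by Griess reaction in harvested culture medium. IC50 is the molar concentration giving 50% inhibition of NO production relative to vehicle control.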

RAW264.7 [2] = assay: Cytotoxicity against mouse RAW264.7 cells assessed as cell viability at 50 uM after 24 hrs by MTT assay; format: cell-based; details: raw264.7, 24 h
RAW264.7 [3] = assay: Cytotoxicity against LPS-stimulated mouse RAW264.7 cells assessed as cell viability at 50 uM after 24 hrs by MTT assay; format: cell-based; details: raw264.7, 24 h

Row | SMILES | IC50 (RAW264.7 [1]) | Activity (RAW264.7 [2]) | Activity (RAW264.7 [3])
1 | COC(=O)[C@H]1O[C@@H](O[C@H]2CC[C@@]3(C)C(CC[C@]4(C)[C@@H]3CC=C3C5=C(CCC(C)(C)C5)C(=O)C[C@]34C)C2(C)C)[C@H](O[C@H]2O[C@@H](CO)[C@@H](O)[C@@H](O)[C@@H]2O)[C@@H](O[C@@H]2O[C@H](CO)[C@H](O)[C@H](O)[C@H]2O[C@@H]2OC[C@@H](O)[C@H](O)[C@H]2O)[C@@H]1O (some centres undefined) [CAMELLIOSIDE H] | 15.9 µM | Non-toxic | Non-toxic
2 | CC1(C)CC[C@]2(O)C(=O)C[C@]3(C)C(=CC[C@@H]4[C@@]5(C)CC[C@H](O[C@@H]6O[C@H](C(=O)O)[C@@H](O)[C@H](O[C@@H]7O[C@H](CO)[C@H](O)[C@H](O)[C@H]7O[C@@H]7O[C@H](CO)[C@@H](O)[C@H](O)[C@H]7O)[C@H]6O[C@H]6O[C@@H](CO)[C@@H](O)[C@@H](O)[C@@H]6O)C(C)(C)C5CC[C@]43C)[C@@H]2C1 (some centres undefined) [CAMELLIOSIDE A] | 9.59 µM | Non-toxic | Non-toxic
3 | CC(=O)O[C@H]1[C@@H](O)[C@H](O)[C@@H](O[C@H]2[C@H](O[C@H]3CC[C@@]4(C)C(CC[C@]5(C)[C@@H]4CC=C4[C@@H]6CC(C)(C)CC[C@]6(O)C(=O)C[C@]45C)C3(C)C)O[C@H](C(=O)O)[C@@H](O)[C@@H]2O[C@@H]2O[C@H](CO)[C@H](O)[C@H](O)[C@H]2O[C@@H]2O[C@H](CO)[C@@H](O)[C@H](O)[C@H]2O)O[C@H]1CO (some centres undefined) [CAMELLIOSIDE] | 4.96 µM | Non-toxic | Non-toxic

The remaining compounds from weak to strong by IC50 (RAW264.7 [1]), led by results:

Row | IC50 (RAW264.7 [1]) | SMILES | Activity (RAW264.7 [2]) | Activity (RAW264.7 [3])
4 | 18.2 µM | CC1(C)CC[C@]2(O)C(=O)C[C@]3(C)C(=CC[C@@H]4[C@@]5(C)CC[C@H](O[C@@H]6O[C@H](C(=O)O)[C@@H](O)[C@H](O[C@@H]7O[C@H](CO)[C@H](O)[C@H](O)[C@H]7O[C@@H]7OC[C@@H](O)[C@H](O)[C@H]7O)[C@H]6O[C@H]6O[C@@H](CO)[C@@H](O)[C@@H](O)[C@@H]6O)C(C)(C)C5CC[C@]43C)[C@@H]2C1 (some centres undefined) [CAMELLIOSIDE E] | Non-toxic | Non-toxic
5 | 11.5 µM | CC(=O)O[C@H]1[C@@H](O)[C@H](O)[C@@H](O[C@H]2[C@H](O[C@H]3CC[C@@]4(C)C(CC[C@]5(C)[C@@H]4CC=C4[C@@H]6CC(C)(C)CC[C@]6(O)C(=O)C[C@]45C)C3(C)C)O[C@H](C(=O)O)[C@@H](O)[C@@H]2O[C@@H]2O[C@H](CO)[C@H](O)[C@H](O)[C@H]2O[C@@H]2OC[C@@H](O)[C@H](O)[C@H]2O)O[C@H]1CO (some centres undefined) [CAMELLIOSIDE F] | Non-toxic | Non-toxic
6 | 5.16 µM | COC(=O)[C@H]1O[C@@H](O[C@H]2CC[C@@]3(C)C(CC[C@]4(C)[C@@H]3CC=C3[C@@H]5CC(C)(C)CC[C@]5(O)C(=O)C[C@]34C)C2(C)C)[C@H](O[C@H]2O[C@@H](CO)[C@@H](O)[C@@H](O)[C@@H]2O)[C@@H](O[C@@H]2O[C@H](CO)[C@H](O)[C@H](O)[C@H]2O[C@@H]2OC[C@@H](O)[C@H](O)[C@H]2O)[C@@H]1O (some centres undefined) [CAMELLIOSIDE G] | Non-toxic | Non-toxic
7 | 0.022 µM | CC1CCN=C(N)S1 (centres undefined) |  | 
